Laboratory results taken from ChEMBL document CHEMBL4406857, “Discovery of new small molecule inhibitors targeting isocitrate dehydrogenase 1 (IDH1) with blood-brain barrier penetration” (Eur J Med Chem, 2019).
Blank lines part the entries; values can stand above or below the compound they belong to. Calls of active or inactive are those of the source. The calls are words filed in the database; no cut-off is given here.

Tests used:
[1] = molecular target: T1, Isocitrate dehydrogenase [NADP] cytoplasmic (Homo sapiens, UniProt O75874, R132C); assay: (§1) Inhibition of recombinant human C-terminal His8-tagged IDH1 R132C mutant expressed in Escherichia coli BL21 assessed as reduction in NADPH consumption using alpha-ketoglutarate as substrate preincubated for 60 mins followed by substrate addition and measured for 60 mins in presence of NADPH by diaphorase/resazurin-based fluorescence assay
[2] = molecular target: Isocitrate dehydrogenase [NADP] cytoplasmic (Homo sapiens, UniProt O75874, R132H); assay: as §1, with “R132H” for “R132C”, “addition” for “addition and”, “diaphorase/resazurin-based” for “diaphorase/resazurin-based fluorescence”
[3] = Clearance in ICR mouse at 1 mg/kg, iv measured upto 24 hrs by LCMS analysis; format: ADME, organism-based; conditions: in vivo
How it was run: (§2)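 Male ICR mice (6-8 weeks, 20-25 g), nine animals, dosed 1 mg/kg by slow intravenous injection or 5 mg/kg orally. Blood sampled into EDTA at 5 min (iv only), 15 min, 30 min, 1, 2, 4, 8 and 24 h. Plasma stored at -20 °C, prepared by acetonitrile protein precipitation with dexamethasone internal standard, and analysed for parent compound. Values are means of three replicates.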

[4] = Volume of distribution at steady state in ICR mouse at 1 mg/kg, iv measured upto 24 hrs by LCMS analysis; format: ADME, organism-based; conditions: in vivo, read-out: Vdss; how it was run: as §2
[5] = Half life in ICR mouse at 1 mg/kg, iv measured upto 24 hrs by LCMS analysis; format: ADME, organism-based; conditions: in vivo; how it was run: as §2
[6] = AUC in ICR mouse at 1 mg/kg, iv measured upto 24 hrs by LCMS analysis; format: ADME, organism-based; set-up: time < 24 hr, dose 1 mg/kg, route intravenous; conditions: in vivo; how it was run: as §2
[7] = Cmax in ICR mouse at 5 mg/kg, po measured upto 24 hrs by LCMS analysis; format: ADME, organism-based; set-up: dose 5 mg/kg, route oral; conditions: in vivo; how it was run: as §2
[8] = Half life in ICR mouse at 5 mg/kg, po measured upto 24 hrs by LCMS analysis; format: ADME, organism-based; conditions: in vivo; how it was run: as §2
[9] = AUC in ICR mouse at 5 mg/kg, po measured upto 24 hrs by LCMS analysis; format: ADME, organism-based; set-up: dose 5 mg/kg, time < 24 hr, route oral; conditions: in vivo; how it was run: as §2
[10] = Oral bioavailability in ICR mouse at 5 mg/kg measured upto 24 hrs by LCMS analysis; format: ADME, organism-based; conditions: in vivo; for bioavailability: ICR; how it was run: as §2
[11] = molecular target: Isocitrate dehydrogenase [NADP] cytoplasmic (Homo sapiens, UniProt O75874); assay: as §1, with “of wild type” for “of”, “IDH1” for “IDH1 R132C mutant”, “in NADP” for “in NADPH”, “using DL-isocitrate” for “using alpha-ketoglutarate”, “of NADP” for “of NADPH”
[12] = molecular target: T1, Isocitrate dehydrogenase [NADP] cytoplasmic; assay: Inhibition of IDH1 R132C mutant in human HT1080 cells assessed as reduction in 2-HG production incubated with compound for 48 hrs by D2HG assay kit based fluorescence assay; format: cell-based
[13] = test system: Isocitrate dehydrogenase [NADP] cytoplasmic (Homo sapiens), O75874 [R132H]; assay: Inhibition of human IDH1 R132H mutant transfected in GL261 cells assessed as reduction in 2-HG production at 100 nM incubated with compound for 48 hrs by D2HG assay kit based fluorescence assay; format: cell-based
[14] = Drug uptake in plasma of athymic BALB/c nude mouse xenografted with human HT1080 cells at 50 to 150 mg/kg, po administered as a single dose via gavage measured upto 24 hrs post dosing by LC-MS/MS analysis; format: ADME, organism-based; conditions: in vivo
How it was run: (§3)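 Female athymic nude mice carrying subcutaneous right-flank HT1080 xenografts (5 × 10^6 cells in PBS/Matrigel 1:1). Compound given by oral gavage as a suspension in 0.5% MC + 0.5% Tween 80 in water, 10 ml/kg. Blood taken by orbital sinus bleed; brain and tumour collected at 2, 6, 12 and 24 h, homogenized in PBS. Samples acetonitrile-precipitated with dexamethasone internal standard and measured by LC/MS/MS.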

HT-1080 = assay: In vivo inhibition of IDH1 R132C mutant in human HT1080 cells xenografted in athymic BALB/c nude mouse assessed as reduction in 2-HG level in tumor tissue at 50 mg/kg, po administered as a single dose via gavage measured upto 24 hrs post dosing by LC-MS/MS analysis; format: functional, organism-based
How it was run: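 HT1080 subcutaneous xenografts in female athymic nude mice, randomized block design, 12 mice per group. Oral gavage of suspension (0.5% MC + 0.5% Tween 80 in water, 10 ml/kg). Tumours collected at 2, 6, 12 and 24 h and frozen in liquid nitrogen. 2-HG measured by LC/MS/MS; percent inhibition taken relative to vehicle-treated mice, reported as mean ± SEM.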

[15] = Drug uptake in brain of athymic BALB/c nude mouse xenografted with human HT1080 cells at 50 to 150 mg/kg, po administered as a single dose via gavage measured upto 24 hrs post dosing by LC-MS/MS analysis; format: ADME, organism-based; conditions: in vivo; how it was run: as §3
[16] = Drug uptake in tumor of athymic BALB/c nude mouse xenografted with human HT1080 cells at 50 to 150 mg/kg, po administered as a single dose via gavage measured upto 24 hrs post dosing by LC-MS/MS analysis; format: ADME, organism-based, Neoplasm; conditions: in vivo; how it was run: as §3
[17] = Drug uptake in plasma of athymic BALB/c nude mouse xenografted with human HT1080 cells at 50 mg/kg, po administered as a single dose via gavage measured upto 24 hrs post dosing by LC-MS/MS analysis; format: ADME, organism-based; conditions: in vivo; how it was run: as §3
[18] = Drug uptake in brain of athymic BALB/c nude mouse xenografted with human HT1080 cells at 50 mg/kg, po administered as a single dose via gavage measured upto 24 hrs post dosing by LC-MS/MS analysis; format: ADME, organism-based; conditions: in vivo; how it was run: as §3
[19] = Drug uptake in tumor of athymic BALB/c nude mouse xenografted with human HT1080 cells at 50 mg/kg, po administered as a single dose via gavage measured upto 24 hrs post dosing by LC-MS/MS analysis; format: ADME, organism-based, Neoplasm; conditions: in vivo; how it was run: as §3

T1 sequence (O75874 2-414 R132C limits assumed): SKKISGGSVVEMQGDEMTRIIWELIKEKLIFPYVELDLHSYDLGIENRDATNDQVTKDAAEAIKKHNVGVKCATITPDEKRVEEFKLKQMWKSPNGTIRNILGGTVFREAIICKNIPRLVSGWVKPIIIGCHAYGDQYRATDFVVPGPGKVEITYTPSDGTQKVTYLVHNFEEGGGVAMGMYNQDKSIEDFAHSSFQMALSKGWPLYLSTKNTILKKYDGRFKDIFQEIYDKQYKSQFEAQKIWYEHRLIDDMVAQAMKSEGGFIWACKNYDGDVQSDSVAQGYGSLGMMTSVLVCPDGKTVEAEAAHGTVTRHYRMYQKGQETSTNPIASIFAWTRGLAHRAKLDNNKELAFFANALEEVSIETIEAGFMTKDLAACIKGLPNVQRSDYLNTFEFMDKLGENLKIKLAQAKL
Sequence of Isocitrate dehydrogenase [NADP] cytoplasmic (Homo sapiens, UniProt O75874, R132H) (O75874 2-414 R132H limits assumed): as the sequence (O75874 2-414 R132C limits assumed) above, with C131H counted along it
Sequence of Isocitrate dehydrogenase [NADP] cytoplasmic (Homo sapiens), O75874 [R132H] (O75874 whole entry R132H): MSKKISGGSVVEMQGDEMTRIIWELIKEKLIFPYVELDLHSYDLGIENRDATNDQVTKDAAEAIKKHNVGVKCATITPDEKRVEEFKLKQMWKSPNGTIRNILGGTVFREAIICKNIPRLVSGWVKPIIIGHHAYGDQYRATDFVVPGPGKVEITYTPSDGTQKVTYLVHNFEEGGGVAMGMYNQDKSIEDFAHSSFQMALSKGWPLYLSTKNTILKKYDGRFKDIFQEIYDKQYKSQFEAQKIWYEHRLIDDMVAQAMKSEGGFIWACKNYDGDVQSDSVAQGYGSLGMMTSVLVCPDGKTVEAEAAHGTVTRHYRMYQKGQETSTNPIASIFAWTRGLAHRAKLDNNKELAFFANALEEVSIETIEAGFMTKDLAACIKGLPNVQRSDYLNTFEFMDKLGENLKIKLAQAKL
Sequence of Isocitrate dehydrogenase [NADP] cytoplasmic (Homo sapiens, UniProt O75874) (O75874 whole entry): as the sequence (O75874 whole entry R132H) above, with H132R counted along it

SMILES: CC(C)[C@H]1C(C)OC(=O)N1c1ccnc(N[C@@H](C)c2ncn3c2CCc2cc(C(F)(F)F)ccc2-3)n1 (stereo partly specified)
IC50 [1]: 15 nM
IC50 [2]: 42 nM

SMILES: C[C@H](Nc1nccc(N2CC3(CC3)OC2=O)n1)c1ncn2c1CCc1cc(C(F)(F)F)ccc1-2
IC50 [1]: 5860 nM
IC50 [2]: > 10000 nM

SMILES: C[C@H](Nc1nccc(N2C(=O)OC[C@@H]2[C@H](C)F)n1)c1ncn2c1CCc1c(Cl)cccc1-2
IC50 [1]: 81.9 nM
IC50 [2]: 24.1 nM

SMILES: C[C@H](Nc1nccc(N2C(=O)OC3(COC3)[C@@H]2c2ccccc2)n1)c1ncn2c1CCc1cc(C(F)(F)F)ccc1-2
IC50 [1]: 9.7 nM
IC50 [2]: 33.8 nM

SMILES: C[C@H](Nc1nccc(N2C(=O)OC[C@@H]2[C@H](C)F)n1)c1ncn2c1COc1cc(C#N)ccc1-2
IC50 [1]: 394 nM
IC50 [2]: 478 nM

SMILES: N#Cc1ccnc(N2C(=O)CC[C@H]2C(=O)N(c2cncc(F)c2)[C@H](C(=O)NC2CC(F)(F)C2)c2ccccc2Cl)c1 [IVOSIDENIB]
clearance [3]: 9 mL/min/kg
Vd [4]: 1.5 L/kg
half-life [5]: 2.5 h
AUC at 24 h [6]: 2.97 µM·h
Cmax [7]: 2260 nM
half-life [8]: 3.5 h
AUC at 24 h [9]: 11.2 µM·h
bioavailability [10]: 80%
Drug uptake [17]: Active
Drug uptake [18]: Active
Drug uptake [19]: Active

The next lines start with results.

IC50 [1]: 17 nM
IC50 [2]: 2.1 nM
clearance [3]: 21 mL/min/kg
Vd [4]: 2.1 L/kg
half-life [5]: 1.4 h
AUC at 24 h [6]: 1.52 µM·h
Cmax [7]: 1700 nM
half-life [8]: 2.5 h
AUC at 24 h [9]: 12.7 µM·h
F ([10]; 24 h): 165%
SMILES: C[C@H](Nc1ncc(F)c(N2C(=O)OC[C@@H]2[C@H](C)F)n1)c1ncn2c1CCc1cc(C(F)(F)F)ccc1-2

IC50 [11]: 6680 nM
IC50 [1]: 8.2 nM
IC50 [2]: 4 nM
IC50 [12]: 15.9 nM
inhibition [13]: Active
clearance [3]: 23 mL/min/kg
Vd [4]: 2.3 L/kg
half-life [5]: 1.5 h
AUC at 24 h [6]: 1.44 µM·h
Cmax [7]: 1690 nM
half-life [8]: 2.5 h
AUC at 24 h [9]: 11 µM·h
bioavailability [10]: 150%
Drug uptake [14]: Active
Drug uptake [15]: Active
Drug uptake [16]: Active
SMILES: C[C@H](Nc1nccc(N2C(=O)OC[C@@H]2[C@H](C)F)n1)c1ncn2c1CCc1cc(C(F)(F)F)ccc1-2
inhibition (HT-1080): Active

IC50 [1]: 16.3 nM
IC50 [2]: 42.7 nM
SMILES: Cc1ccc2c(c1)CCc1c([C@H](C)Nc3nccc(N4C(=O)OC[C@@H]4[C@H](C)F)n3)ncn1-2

IC50 [1]: 43.5 nM
IC50 [2]: 44.3 nM
SMILES: C[C@H](Nc1nccc(N2C(=O)OC[C@@H]2[C@H](C)F)n1)c1ncn2c1CCCc1cc(C(F)(F)F)ccc1-2

IC50 [1]: 23.6 nM
IC50 [2]: 2.12 nM
SMILES: C[C@H](Nc1nc(Cl)cc(N2C(=O)OC[C@@H]2[C@H](C)F)n1)c1ncn2c1CCc1cc(C(F)(F)F)ccc1-2

IC50 [1]: 8 nM
IC50 [2]: 18.4 nM
SMILES: C[C@H](Nc1nccc(N2C(=O)OC[C@@H]2[C@H](C)F)n1)c1ncn2c1CCc1ccc(C(F)(F)F)cc1-2
